ChEMBL document CHEMBL1212846, “Synthesis and in vivo evaluation of [11C]tariquidar, a positron emission tomography radiotracer based on a third-generation P-glycoprotein inhibitor” (Bioorg Med Chem, 2010)
The source made the active and inactive calls. The rule behind the calls is not given here.

Legend:
Brain [1] = assay: Drug uptake in rat brain at 15 mg/kg, iv after 60 mins post-radiotracer administration; format: ADME, organism-based; parameters: dose 15 mg/kg, route intravenous; conditions: in vivo, 1 h
Brain [2] = assay: Drug uptake in rat brain after 25 mins; format: ADME, tissue-based; conditions: in vivo
Summary of the method: (§1)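 Naïve rats under isoflurane anaesthesia (1.5–2% maintenance), warmed to about 38 °C, with femoral artery and vein catheters. Baseline dynamic PET, whole-brain TACs expressed as SUV. Arterial blood sampled frequently and gamma-counted.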

Brain [3] = assay: Drug uptake in rat brain at 5 mg/kg, iv after 60 mins post-radiotracer administration; format: ADME, organism-based; parameters: dose 5 mg/kg, route intravenous; conditions: in vivo, 1 h
Brain [4] = assay: Decrease in binding in MDR1a/b and BCRP1 deficient FVB mouse brain; conditions: in vitro
[5] = Ratio of drug level from brain to blood in MDR1a/b and BCRP1 deficient FVB mouse; format: ADME, tissue-based
Summary of the method: (§2)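 Mice (wild-type, Mdr1a/b(−/−), Bcrp1(−/−), Mdr1a/b(−/−)Bcrp1(−/−); n = 3 per type) under isoflurane anaesthesia, warmed to about 38 °C. Whole-brain SUV taken at 25 min. Brain-to-blood ratio = individual brain SUV ÷ mean whole-blood SUV from separate groups, with blood drawn retro-orbitally at 25 min and gamma-counted.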

Brain [6] = assay: Decrease in binding in MDR1a/b deficient FVB mouse brain; conditions: in vitro
Brain [7] = assay: Decrease in binding in BCRP1 deficient FVB mouse brain; conditions: in vitro
[8] = Ratio of drug level from brain to blood in BCRP1 deficient FVB mouse; format: ADME, tissue-based; conditions: brain and blood
Summary of the method: (§3)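 Single 60-min dynamic PET scan, whole brain outlined, SUV read at 25 min. Venous blood drawn retro-orbitally at 25 min in separate groups, gamma-counted and decay-corrected. Brain SUV of each animal divided by mean blood SUV of that group.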

[9] = Ratio of drug level from brain to blood in wild type FVB mouse; format: ADME, tissue-based; conditions: brain and blood; summary of the method: as §3
[10] = Ratio of drug level from brain to blood in MDR1a/b deficient FVB mouse; format: ADME, tissue-based; conditions: brain and blood; summary of the method: as §2
Brain [11] = assay: Drug uptake in rat brain after 0.5 to 1.3 mins; format: ADME, tissue-based; conditions: in vivo; summary of the method: as §1
[12] = target: T1, Broad substrate specificity ATP-binding cassette transporter ABCG2 (Homo sapiens, UniProt Q9UNQ0); assay: Inhibition of BCRP
T1 sequence (Q9UNQ0 whole entry): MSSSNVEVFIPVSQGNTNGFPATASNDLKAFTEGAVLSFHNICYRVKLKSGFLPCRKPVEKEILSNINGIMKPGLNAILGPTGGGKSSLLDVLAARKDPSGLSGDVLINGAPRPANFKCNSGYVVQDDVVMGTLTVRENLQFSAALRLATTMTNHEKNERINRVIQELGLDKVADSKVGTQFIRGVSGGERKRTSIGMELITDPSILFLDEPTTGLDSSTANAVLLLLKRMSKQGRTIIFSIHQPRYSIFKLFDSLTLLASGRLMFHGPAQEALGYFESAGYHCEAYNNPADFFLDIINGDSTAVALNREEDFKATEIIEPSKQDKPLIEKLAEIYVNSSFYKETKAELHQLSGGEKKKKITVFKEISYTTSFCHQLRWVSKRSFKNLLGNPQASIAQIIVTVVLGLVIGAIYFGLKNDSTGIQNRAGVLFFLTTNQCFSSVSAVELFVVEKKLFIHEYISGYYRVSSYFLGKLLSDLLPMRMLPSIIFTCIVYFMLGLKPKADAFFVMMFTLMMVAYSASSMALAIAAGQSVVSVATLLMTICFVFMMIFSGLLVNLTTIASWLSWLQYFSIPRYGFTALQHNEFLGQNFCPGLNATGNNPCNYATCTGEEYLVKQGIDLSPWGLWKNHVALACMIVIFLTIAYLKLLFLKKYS

[13] = Inhibition of MRP
Brain [14] = assay: Biodistribution in mouse brain; format: ADME, organism-based; conditions: in vivo; summary of the method: as §2

**Q.** Which SUV (Brain [1]) does the source give for `COc1cc2c(cc1OC)CN(CCc1ccc(NC(=O)c3cccc4c(=O)c5cccc(OC)c5[nH]c34)cc1)CC2` [ELACRIDAR] here?
**A.** 0.43

**Q.** And the SUV (Brain [2])?
**A.** 0.19

**Q.** And the SUV (Brain [3])?
**A.** 0.71

**Q.** Which results are given for `COc1cc2c(cc1OC)CN(CCc1ccc(NC(=O)c3cc(O[11CH3])c(OC)cc3NC(=O)c3cnc4ccccc4c3)cc1)CC2` [[11C]TARIQUIDAR]?
**A.** % decrease in binding (Brain [4]): 46%; Kp [5]: 14.5; % decrease in binding (Brain [6]): 49%; % decrease in binding (Brain [7]): 41%; Kp [8]: 1.8; Kp [9]: 1; Kp [10]: 3.4; SUV (Brain [11]): 0.71

**Q.** Which “inhibition (INH)” value [12] does the source give for `COc1cc2c(cc1OC)CN(CCc1ccc(NC(=O)c3cc(OC)c(OC)cc3NC(=O)c3cnc4ccccc4c3)cc1)CC2` [TARIQUIDAR] here?
**A.** Active

**Q.** What about the inhibition [13] of the same compound?
**A.** Active

**Q.** What about the Activity (Brain [14]) of the same compound?
**A.** 24%
